Each block holds one compound with its values, some of them ahead of it. *1 amine or outer side, *2 acyl side, *3 side chain or, on linkers, in order; H or OH if unused. Where a SMILES comes first, the peptide text is derived from it. [ ]: non-standard residue; d: D form. The star is where a group is joined. Pro(3R,4S-CMe2) = CC1(C)[C@@H]2[C@@H](C(=O)O)NC[C@@H]21; Pro(3S,4R-CCl2) = O=C(O)[C@H]1NC[C@H]2[C@@H]1C2(Cl)Cl; X2 = O=C(C(=O)[*:2])C(CC1CCC1)N[*:1]; X1 = O=C(C(=O)[*:2])C(CC1CC1)N[*:1]; X3 = CCCC(N[*:1])C(=O)C(=O)[*:2]; Chg = N[C@H](C(=O)O)C1CCCCC1; Phg = N[C@H](C(=O)O)c1ccccc1; Tle = CC(C)(C)[C@H](N)C(=O)O; Boc = CC(C)(C)OC(=O)*
Experiments:
[1] = Inhibition of hepatitis C virus NS3 serine protease; design: species or system Hepacivirus hominis
[2] = AUC in rat at 10 mg/kg, po; format: ADME, organism-based; design: dose 10 mg/kg, route oral; conditions: plasma
Hepatitis C virus = assay: Antiviral activity in hepatitis C virus by cell based replicon assay; format: functional, organism-based, Hepacivirus hominis
[3] = Oral bioavailability in rat; format: ADME, organism-based; conditions: in vivo
[4] = Oral bioavailability in monkey; format: ADME, organism-based, Macaca mulatta; conditions: rhesus monkey, in vivo
[5] = AUC in rat at 7.5 mg/kg, po; format: ADME, organism-based; design: dose 7.5 mg/kg, route oral; conditions: plasma
Procedure, shortened: (§1)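 AUC is given in µM h. Compounds were tested as mixtures of two diastereomers at the P1 α-centre, with the isomer ratio varying slightly by compound.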

[6] = AUC in rat at 6 mg/kg, iv; format: ADME, organism-based; design: dose 6 mg/kg, route intravenous; conditions: plasma; procedure, shortened: as §1
[7] = Half life in rat; format: ADME, organism-based; conditions: in vivo
[8] = AUC in dog at 0.6 mg/kg, iv; format: ADME, organism-based, Canis lupus familiaris; design: dose 0.6 mg/kg, route intravenous; conditions: plasma; procedure, shortened: as §1
[9] = AUC in monkey at 0.6 mg/kg, iv; format: ADME, organism-based, Macaca mulatta; design: dose 0.6 mg/kg, route intravenous; conditions: rhesus monkey, plasma; procedure, shortened: as §1
[10] = Oral bioavailability in dog; format: ADME, organism-based, Canis lupus familiaris; conditions: in vivo
[11] = Half life in dog; format: ADME, organism-based, Canis lupus familiaris; conditions: in vivo
[12] = Half life in monkey; format: ADME, organism-based, Macaca mulatta; conditions: rhesus monkey, in vivo
[13] = AUC in dog at 1.5 mg/kg, po; format: ADME, organism-based, Canis lupus familiaris; design: dose 1.5 mg/kg, route oral; conditions: plasma; procedure, shortened: as §1
[14] = AUC in monkey at 1.5 mg/kg, po; format: ADME, organism-based, Macaca mulatta; design: dose 1.5 mg/kg, route oral; conditions: rhesus monkey, plasma; procedure, shortened: as §1
[15] = AUC in dog at 3 mg/kg, po; format: ADME, organism-based, Canis lupus familiaris; design: dose 3 mg/kg, route oral; conditions: plasma; procedure, shortened: as §1
[16] = AUC in monkey at 2.2 mg/kg, iv; format: ADME, organism-based, Macaca mulatta; design: dose 2.2 mg/kg, route intravenous; conditions: rhesus monkey, plasma
[17] = AUC in rat at 10 mg/kg, iv; format: ADME, organism-based; design: dose 10 mg/kg, route intravenous; conditions: plasma
[18] = AUC in dog at 2.2 mg/kg, iv; format: ADME, organism-based, Canis lupus familiaris; design: dose 2.2 mg/kg, route intravenous; conditions: plasma; procedure, shortened: as §1
[19] = AUC in monkey at 3 mg/kg, po; format: ADME, organism-based, Macaca mulatta; design: dose 3 mg/kg, route oral; conditions: rhesus monkey, plasma

Structure (SMILES): CCCC(NC(=O)[C@@H]1[C@@H]2[C@H](CN1C(=O)[C@@H](NC(=O)OC(C)(C)C)C1CCCCC1)C2(Cl)Cl)C(=O)C(N)=O (stereo partly specified)
Ki [1]: 36 nM

AUC [2]: 0.32 µM·h
EC50 (Hepatitis C virus): 300 nM
Structure (SMILES): CC(C)(C)NC(=O)N[C@H](C(=O)N1C[C@H]2[C@@H]([C@H]1C(=O)NC(CC1CCC1)C(=O)C(N)=O)C2(Cl)Cl)C1CCCCC1 (stereo partly specified)
Ki [1]: 6 nM

Structure (SMILES): C=CCNC(=O)C(=O)C(CCC)NC(=O)[C@@H]1[C@@H]2[C@H](CN1C(=O)[C@@H](NC(=O)OC(C)(C)C)C1CCCCC1)C2(Cl)Cl (stereo partly specified)
Ki [1]: 90 nM

Structure (SMILES): CN(C)C(=O)[C@@H](NC(=O)CNC(=O)C(=O)C(CC1CCC1)NC(=O)[C@@H]1[C@@H]2[C@H](CN1C(=O)[C@@H](NC(=O)OC(C)(C)C)C1CCCCC1)C2(Cl)Cl)c1ccccc1 (stereo partly drawn) (Boc-[Chg][Pro(3S,4R-CCl2)][X2]G[Phg]-NMe2)
Ki [1]: 9 nM

Structure (SMILES): CCCC(NC(=O)[C@@H]1[C@@H]2[C@H](CN1C(=O)[C@@H](NC(=O)NC(C)(C)C)C1CCCCC1)C2(Cl)Cl)C(=O)C(N)=O (stereo partly specified)
Ki [1]: 20 nM

bioavailability [3]: 4%
bioavailability [4]: 1%
EC50 (Hepatitis C virus): 40 nM
Structure (SMILES): CN(C)C(=O)[C@@H](NC(=O)CNC(=O)C(=O)C(CC1CC1)NC(=O)[C@@H]1[C@@H]2[C@H](CN1C(=O)[C@@H](NC(=O)OC(C)(C)C)C(C)(C)C)C2(C)C)c1ccccc1 (stereo partly drawn) (Boc-[Tle][Pro(3R,4S-CMe2)][X1]G[Phg]-NMe2)
Ki [1]: 3.8 nM

Structure (SMILES): CN(C)C(=O)[C@@H](NC(=O)CNC(=O)C(=O)C(CC1CC1)NC(=O)[C@@H]1[C@@H]2[C@H](CN1C(=O)[C@@H](NC(=O)OC(C)(C)C)C1CCCCC1)C2(Cl)Cl)c1ccccc1 (stereo partly drawn) (Boc-[Chg][Pro(3S,4R-CCl2)][X1]G[Phg]-NMe2)
Ki [1]: 7 nM

EC50 (Hepatitis C virus): 40 nM
Structure (SMILES): C[C@@H](NC(=O)N[C@H](C(=O)N1C[C@H]2[C@@H]([C@H]1C(=O)NC(CC1CCC1)C(=O)C(N)=O)C2(Cl)Cl)C1CCCCC1)C(C)(C)C (stereo partly specified)
Ki [1]: 10 nM

Structure (SMILES): NC(=O)C(=O)C(CC1CCC1)NC(=O)[C@@H]1[C@@H]2[C@H](CN1C(=O)[C@@H](NC(=O)NC1CCCCC1)C1CCCCC1)C2(Cl)Cl (stereo partly specified)
Ki [1]: 15 nM

bioavailability [3]: 5%
EC50 (Hepatitis C virus): 200 nM
AUC [5]: 0.12 µM·h
AUC [6]: 1.9 µM·h
half-life [7]: 162 min
Structure (SMILES): CC(C)(C)NC(=O)N[C@H](C(=O)N1C[C@H]2[C@@H]([C@H]1C(=O)NC(CC1CCC1)C(=O)C(N)=O)C2(Cl)Cl)C(C)(C)C (stereo partly specified)
Ki [1]: 7 nM

Structure (SMILES): C=CCCC(NC(=O)[C@@H]1[C@@H]2[C@H](CN1C(=O)[C@@H](NC(=O)NC(C)(C)C)C1CCCCC1)C2(Cl)Cl)C(=O)C(=O)NCC=C (stereo partly specified)
Ki [1]: 44 nM

AUC [2]: 0.75 µM·h
EC50 (Hepatitis C virus): 200 nM
Structure (SMILES): NC(=O)C(=O)C(CC1CCC1)NC(=O)[C@@H]1[C@@H]2[C@H](CN1C(=O)[C@@H](NC(=O)OC1CC3CCC1C3)C1CCCCC1)C2(Cl)Cl (stereo partly specified)
Ki [1]: 60 nM

AUC [2]: 2.4 µM·h
AUC [8]: 2 µM·h
AUC [9]: 0.6 µM·h
bioavailability [4]: 4%
bioavailability [10]: 2%
half-life [11]: 282 min
EC50 (Hepatitis C virus): 300 nM
half-life [12]: 114 min
AUC [13]: 0.1 µM·h
AUC [14]: 0.06 µM·h
Structure (SMILES): CC(C)(C)OC(=O)N[C@H](C(=O)N1C[C@H]2[C@@H]([C@H]1C(=O)NC(CC1CCC1)C(=O)C(N)=O)C2(Cl)Cl)C1CCCCC1 (stereo partly specified)
Ki [1]: 17 nM

EC50 (Hepatitis C virus): 200 nM
Structure (SMILES): CC(C)(C)NC(=O)N[C@H](C(=O)N1C[C@H]2[C@@H]([C@H]1C(=O)NC(CC1CCC1)C(=O)C(N)=O)C2(C)C)C(C)(C)C (stereo partly specified) [BOCEPREVIR]
Ki [1]: 14 nM

Structure (SMILES): CC(C)(C)OC(=O)N[C@H](C(=O)N1C[C@H]2[C@@H]([C@H]1C(=O)NC(CC1CCC1)C(=O)C(N)=O)C2(Cl)Cl)C1Cc2ccccc2C1 (stereo partly specified)
Ki [1]: 60 nM

Structure (SMILES): C=CCNC(=O)C(=O)C(CCC)NC(=O)[C@@H]1[C@@H]2[C@H](CN1C(=O)[C@@H](NC(=O)NC(C)(C)C)C1CCCCC1)C2(Cl)Cl (stereo partly specified)
Ki [1]: 100 nM

Structure (SMILES): CC(C)(C)NC(=O)N[C@H](C(=O)N1C[C@H]2[C@@H]([C@H]1C(=O)NC(CC1CCC1)C(=O)C(N)=O)C2(Cl)Cl)C1Cc2ccccc2C1 (stereo partly specified)
Ki [1]: 30 nM

Structure (SMILES): CC(C)(OC(=O)N[C@H](C(=O)N1C[C@H]2[C@@H]([C@H]1C(=O)NC(CC1CCC1)C(=O)C(N)=O)C2(Cl)Cl)C1CCCCC1)C(F)(F)F (stereo partly specified)
Ki [1]: 65 nM

AUC [2]: 0.3 µM·h
bioavailability [3]: 12%
AUC [15]: 0.61 µM·h
AUC [16]: 1.2 µM·h
bioavailability [4]: 50%
bioavailability [10]: 10%
half-life [11]: 378 min
AUC [17]: 2.6 µM·h
AUC [18]: 4.5 µM·h
EC50 (Hepatitis C virus): 100 nM
half-life [12]: 66 min
AUC [19]: 0.77 µM·h
half-life [7]: 336 min
Structure (SMILES): CC(C)(C)OC(=O)N[C@H](C(=O)N1C[C@H]2[C@@H]([C@H]1C(=O)NC(CC1CCC1)C(=O)C(N)=O)C2(Cl)Cl)C(C)(C)C (stereo partly specified)
Ki [1]: 9 nM

AUC [2]: 2.7 µM·h
bioavailability [3]: 26%
AUC [15]: 0.07 µM·h
AUC [16]: 1.2 µM·h
bioavailability [4]: 8%
bioavailability [10]: 2%
half-life [11]: 960 min
AUC [17]: 10.7 µM·h
AUC [18]: 2.6 µM·h
EC50 (Hepatitis C virus): 500 nM
half-life [12]: 576 min
AUC [19]: 0.13 µM·h
half-life [7]: 264 min
Structure (SMILES): CC(C)(C)OC(=O)N[C@H](C(=O)N1C[C@H]2[C@@H]([C@H]1C(=O)NC(CC1CC1)C(=O)C(N)=O)C2(Cl)Cl)C1CCCCC1 (stereo partly specified)
Ki [1]: 11 nM

Structure (SMILES): CCCC(NC(=O)[C@@H]1[C@@H]2[C@H](CN1C(=O)[C@@H](NC(=O)OC(C)(C)C)C1CCCCC1)C2(Cl)Cl)C(=O)C(=O)NCC(=O)N[C@H](C(=O)N(C)C)c1ccccc1 (stereo partly drawn) (Boc-[Chg][Pro(3S,4R-CCl2)][X3]G[Phg]-NMe2)
Ki [1]: 15 nM

Reference: ChEMBL document CHEMBL1143105, “Potent and selective small molecule NS3 serine protease inhibitors of Hepatitis C virus with dichlorocyclopropylproline as P2 residue” (Bioorg Med Chem, 2008)
